In PMC3306222 (Biopolymers, 2011):
Where a SMILES comes first, the peptide text is derived from it. Bridges are numbered along the chain shown (N, C = ends). [ ]: non-standard residue; d: D form. S5 = C=CCCC[C@](C)(N)C(=O)O

How the values were obtained:
[1] = Dynamic light scattering of free peptides; format: physicochemical; settings: DLS, lower peptide concentration (100 µM)
In short: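 Free stapled peptide stocks, quantified by absorbance at 280 nm, were diluted into D₂O or H₂O to 100 µM or 1 mM and centrifuged at 6,000–8,000 g before loading. Light scattering was recorded as one hundred 5-s scans per sample at ambient temperature and corrected for solvent signal. Normalized intensity was plotted against radius, and the hydrodynamic radius and polydispersity index of major peaks were reported.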

[2] = format: physicochemical; settings: fit of NMR chemical shift changes with concentration, D2O, 298 K, pH 7.0
[3] = biological target: CA-CTD dimerization helix peptide CTD dimerization helix (Human immunodeficiency virus 1) (UniProt O93182); settings: cited from earlier work

Compound | effective radius of gyration of monomer [1] [nm] | Kd of self-association, isodesmic model of indefinite association [2] [µM] | Kd [3] [µM]
CC[C@H](C)[C@H](N)C(=O)N[C@H](C(=O)N[C@@H](Cc1ccccc1)C(=O)N[C@@]1(C)CCC/C=C\CCC[C@@](C)(C(=O)N[C@@H](Cc2ccc(O)cc2)C(=O)N[C@@H](Cc2ccc(O)cc2)C(=O)NCC(=O)N[C@@H](CCCCN)C(=O)N[C@@H](CCCCN)C(=O)N[C@@H](CCCCN)C(N)=O)NC(=O)[C@H](CC(C)C)NC(=O)[C@H](CC(C)C)NC(=O)[C@H](CC(=O)O)NC1=O)[C@@H](C)O [NYAD-13] (H-ITF[S5]DLL[S5]YYGKKK-NH2; staple (Z) 4-8; N-terminus and C-terminus assumed) | 1 | 2500 ± 1400 | –
CA-CTD dimerization helix peptide CTD dimerization helix (from UniProt O93182) | – | – | 17
